Data reported in ChEMBL document CHEMBL3872218, “Synthesis and T-type calcium channel-blocking effects of aryl(1,5-disubstituted-pyrazol-3-yl)methyl sulfonamides for neuropathic pain treatment” (Eur J Med Chem, 2016).

Tests used:
Homo sapiens = organism: Homo sapiens; assay: Inhibition of N-type Ca2+ channel (unknown origin) at 10 uM by whole-cell patch clamp method relative to control
[1] = Total clearance in Sprague-Dawley rat at 10 mg/kg, iv; assay type: ADME, organism-based; conditions: in vivo
[2] = Ratio of drug level in brain to plasma in Sprague-Dawley rat at 10 mg/kg, iv at 2 hrs post dose; assay type: ADME, organism-based; conditions: read-out: BPR
Rattus norvegicus [3] = assay: Antineuropathic pain activity in rat spinal nerve ligation model assessed as effect on mechanical allodynia by measuring frequency of paw withdrawal at 100 mg/kg, po measured at 3 hrs relative to control; assay type: functional
Method in brief: (§1)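 Spinal nerve ligation rats tested 2 weeks after nerve surgery, 100 mg/kg oral, n = 4 per group. Behaviour re-tested at 1, 3 and 5 h after dosing. Mechanical allodynia: von Frey filament applied five times, every 3–4 s, to the hind paw on a wire mesh floor. Cold allodynia: acetone applied to the plantar hind paw on a metal mesh floor.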

CYP2D6 = CYP2D6 (Homo sapiens, UniProt P10635); assay: Inhibition of human CYP2D6 assessed as remaining activity at 10 uM using vivid CYP450 substrate measured after 15 mins by fluorescence assay relative to quinidine; assay type: ADME; conditions: probe vivid CYP450 substrate, read-out: Activity
Chain of CYP2D6 (P10635 whole entry, canonical isoform): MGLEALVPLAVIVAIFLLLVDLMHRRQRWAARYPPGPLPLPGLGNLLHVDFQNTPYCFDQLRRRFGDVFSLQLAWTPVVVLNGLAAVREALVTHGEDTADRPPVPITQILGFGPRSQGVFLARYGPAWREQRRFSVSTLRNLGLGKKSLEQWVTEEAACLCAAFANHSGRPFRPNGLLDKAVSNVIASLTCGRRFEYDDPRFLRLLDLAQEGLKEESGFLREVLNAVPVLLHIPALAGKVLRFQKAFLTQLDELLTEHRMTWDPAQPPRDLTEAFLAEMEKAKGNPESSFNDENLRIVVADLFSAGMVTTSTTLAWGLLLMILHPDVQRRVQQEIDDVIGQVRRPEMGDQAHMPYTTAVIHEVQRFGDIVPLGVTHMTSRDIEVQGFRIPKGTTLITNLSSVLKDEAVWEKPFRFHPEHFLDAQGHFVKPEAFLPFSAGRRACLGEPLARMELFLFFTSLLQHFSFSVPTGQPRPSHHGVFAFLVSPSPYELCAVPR
Method in brief: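 Vivid fluorescence CYP assay: test compound at […] in water, mixed with BACULOSOMES master pre-mix and regeneration system, preincubated 15 min at 37 °C. Reaction started with Vivid substrate and NADPH. Remaining activity read by fluorescence as % of control, triplicate, mean ± SD. Isoform-specific reference inhibitors: α-naphthoflavone (1A2), sulfaphenazole (2C9), quinidine (2D6), ketoconazole (3A4).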

Rattus norvegicus [4] = assay: Antineuropathic pain activity in rat spinal nerve ligation model assessed as effect on cold allodynia by measuring frequency of paw withdrawal at 100 mg/kg, po measured at 5 hrs relative to gabapentin; assay type: functional; method in brief: as §1
[5] = AUC (0 to infinity) in Sprague-Dawley rat at 10 mg/kg, iv; assay type: ADME, organism-based; design: dose 10 mg/kg, route intravenous, time infinity; conditions: in vivo
Rattus norvegicus [6] = assay: Antineuropathic pain activity in rat spinal nerve ligation model assessed as effect on cold allodynia by measuring frequency of paw withdrawal at 100 mg/kg, po measured at 5 hrs relative to control; assay type: functional; method in brief: as §1
[7] = Oral bioavailability in Sprague-Dawley rat at 10 mg/Kg; assay type: ADME, organism-based; conditions: in vivo
[8] = AUClast in Sprague-Dawley rat at 10 mg/kg, po; assay type: ADME, organism-based; design: dose 10 mg/kg, route oral, time 0 - last; conditions: in vivo
Rattus norvegicus [9] = assay: Antineuropathic pain activity in rat spinal nerve ligation model assessed as effect on cold allodynia by measuring frequency of paw withdrawal at 100 mg/kg, po measured at 3 hrs relative to gabapentin; assay type: functional; method in brief: as §1
Rattus norvegicus [10] = assay: Antineuropathic pain activity in rat spinal nerve ligation model assessed as effect on mechanical allodynia by measuring frequency of paw withdrawal at 100 mg/kg, po measured at 3 hrs relative to gabapentin; assay type: functional; method in brief: as §1
[11] = Plasma concentration in Sprague-Dawley rat at 10 mg/kg, iv at 2 hrs post dose; assay type: ADME, organism-based
[12] = molecular target: Voltage-dependent T-type calcium channel subunit alpha-1H (Homo sapiens, UniProt O95180); assay: Inhibition of Cav3.2 alpha1H (unknown origin) expressed in HEK293 cells assessed as decrease in KCl-induced depolarization mediated intracellular Ca2+ level at 10 uM by fluo3/AM based high throughput screening assay relative to control; assay type: cell-based
Chain of Voltage-dependent T-type calcium channel subunit alpha-1H (O95180 whole entry): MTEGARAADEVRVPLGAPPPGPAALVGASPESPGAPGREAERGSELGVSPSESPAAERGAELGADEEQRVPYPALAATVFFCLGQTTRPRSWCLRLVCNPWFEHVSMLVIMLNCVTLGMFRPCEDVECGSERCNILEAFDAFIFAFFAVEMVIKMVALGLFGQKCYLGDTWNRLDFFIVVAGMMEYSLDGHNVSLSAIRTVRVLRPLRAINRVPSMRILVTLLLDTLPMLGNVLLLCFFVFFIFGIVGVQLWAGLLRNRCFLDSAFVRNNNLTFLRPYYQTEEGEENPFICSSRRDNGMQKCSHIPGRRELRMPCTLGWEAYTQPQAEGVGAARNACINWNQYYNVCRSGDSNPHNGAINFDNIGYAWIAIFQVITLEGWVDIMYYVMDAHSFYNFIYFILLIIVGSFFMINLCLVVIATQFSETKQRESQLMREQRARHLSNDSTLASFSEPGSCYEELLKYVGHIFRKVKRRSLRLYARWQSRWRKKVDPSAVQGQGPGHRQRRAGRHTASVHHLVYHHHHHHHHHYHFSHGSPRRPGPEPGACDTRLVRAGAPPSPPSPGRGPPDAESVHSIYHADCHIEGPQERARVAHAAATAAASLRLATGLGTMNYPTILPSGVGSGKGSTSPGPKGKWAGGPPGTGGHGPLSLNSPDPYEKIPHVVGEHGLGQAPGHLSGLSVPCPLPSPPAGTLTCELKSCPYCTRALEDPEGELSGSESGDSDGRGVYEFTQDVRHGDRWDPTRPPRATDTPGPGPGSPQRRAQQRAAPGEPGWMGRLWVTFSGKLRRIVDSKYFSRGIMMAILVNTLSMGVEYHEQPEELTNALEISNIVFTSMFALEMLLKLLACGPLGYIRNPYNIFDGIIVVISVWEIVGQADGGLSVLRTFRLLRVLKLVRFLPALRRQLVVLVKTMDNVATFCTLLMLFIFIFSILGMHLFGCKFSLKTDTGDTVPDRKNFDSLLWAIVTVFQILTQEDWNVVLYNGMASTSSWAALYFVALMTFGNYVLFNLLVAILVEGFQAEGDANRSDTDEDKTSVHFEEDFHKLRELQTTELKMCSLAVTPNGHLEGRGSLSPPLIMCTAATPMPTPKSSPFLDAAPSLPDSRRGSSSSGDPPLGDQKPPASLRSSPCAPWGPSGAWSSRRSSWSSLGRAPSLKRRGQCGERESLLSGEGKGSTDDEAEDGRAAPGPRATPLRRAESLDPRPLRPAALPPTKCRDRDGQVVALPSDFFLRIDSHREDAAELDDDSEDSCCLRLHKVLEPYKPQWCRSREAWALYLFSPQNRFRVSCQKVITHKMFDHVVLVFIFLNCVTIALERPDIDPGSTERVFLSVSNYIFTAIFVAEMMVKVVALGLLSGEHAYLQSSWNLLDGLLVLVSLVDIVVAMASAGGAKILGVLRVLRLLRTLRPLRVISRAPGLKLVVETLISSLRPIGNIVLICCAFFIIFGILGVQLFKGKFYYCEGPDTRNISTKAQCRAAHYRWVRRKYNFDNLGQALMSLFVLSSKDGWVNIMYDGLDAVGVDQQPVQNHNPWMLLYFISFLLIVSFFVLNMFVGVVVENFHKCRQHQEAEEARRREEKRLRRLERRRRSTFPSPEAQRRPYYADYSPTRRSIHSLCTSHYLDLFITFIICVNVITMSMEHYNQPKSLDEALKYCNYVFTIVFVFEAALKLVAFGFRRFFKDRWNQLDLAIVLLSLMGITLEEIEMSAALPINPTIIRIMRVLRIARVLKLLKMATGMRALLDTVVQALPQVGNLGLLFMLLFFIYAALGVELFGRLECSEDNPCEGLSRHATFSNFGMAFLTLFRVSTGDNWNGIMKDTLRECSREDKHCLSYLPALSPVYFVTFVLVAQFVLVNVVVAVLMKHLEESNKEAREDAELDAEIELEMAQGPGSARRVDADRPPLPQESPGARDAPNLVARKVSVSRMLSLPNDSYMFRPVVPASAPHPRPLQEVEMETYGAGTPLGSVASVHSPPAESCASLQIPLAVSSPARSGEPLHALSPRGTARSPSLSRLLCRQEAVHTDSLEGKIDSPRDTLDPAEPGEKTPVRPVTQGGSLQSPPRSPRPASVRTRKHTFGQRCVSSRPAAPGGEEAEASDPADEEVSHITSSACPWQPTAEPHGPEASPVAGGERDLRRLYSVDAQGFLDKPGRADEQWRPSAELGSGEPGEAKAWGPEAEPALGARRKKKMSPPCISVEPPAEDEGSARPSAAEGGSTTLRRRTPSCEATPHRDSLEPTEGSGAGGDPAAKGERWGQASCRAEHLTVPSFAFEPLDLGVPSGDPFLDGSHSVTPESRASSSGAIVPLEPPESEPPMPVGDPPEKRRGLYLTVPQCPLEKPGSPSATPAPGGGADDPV
Method in brief: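 HEK293 cells stably expressing Cav3.1 or Cav3.2 plated at 4 × 10⁴ cells/well and used the next day. Loaded 60 min at room temperature with […] fluo3/AM plus 0.001% Pluronic F-127 in HEPES-buffered saline (1.8 mM CaCl₂, pH 7.4). Ca²⁺ fluorescence read on FDSS6000 as % inhibition, compound at […].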

[13] = Metabolic stability in human liver microsomes assessed as compound remaining at 1 uM in presence of NADPH as cofactor by LC-MS/MS method; assay type: ADME; conditions: read-out: Stability
Method in brief: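 Pooled mixed-gender human liver microsomes incubated with compound at 37 °C with NADPH as cofactor. Result given as % parent compound remaining.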

[14] = Cmax in Sprague-Dawley rat at 10 mg/kg, po; assay type: ADME, organism-based; design: dose 10 mg/kg, route oral; conditions: in vivo
[15] = AUClast in Sprague-Dawley rat at 10 mg/kg, iv; assay type: ADME, organism-based; design: dose 10 mg/kg, time 0 - last, route intravenous; conditions: in vivo

inhibition (Homo sapiens): 55.6%
clearance [1]: 83.8 mL/min/kg
Kp at 2 h [2]: 1.4
activity at 0.25 h, 10 µM (CYP2D6): 204%
AUC(0-inf) [5]: 2020 ng·h/mL
bioavailability [7]: 8.3%
AUC(0-t) [8]: 164 ng·h/mL
concentration at 2 h [11]: 270 ng/mL
inhibition [12]: 62.7%
remaining at 1 µM [13]: 1.72%
Cmax [14]: 70 ng/mL
AUC(0-t) [15]: 2010 ng·h/mL
Compound: CC(C)Cc1cc(CNS(=O)(=O)c2cccc(F)c2)nn1-c1ccccc1
MPE (Rattus norvegicus [3]): 29.68%
MPE (Rattus norvegicus [4]): 185.11%
MPE (Rattus norvegicus [6]): 80.82%
MPE (Rattus norvegicus [9]): 91.75%
MPE (Rattus norvegicus [10]): 52.13%
